Screens (PubChem BioAssay)
PglD inh – inhibitors of Campylobacter jejuni PglD acetyltransferase; AID 602405; 0.098% of 360,000 active; purified PglD enzyme, DTNB colorimetric CoA detection; inhibition, % at 12.5 µM; in the data active = inhibition above about 16%, passing the limit was not always enough; inconclusive = no clear call, values can overlap the other calls
Cneo AK release – Cryptococcus neoformans lysis via adenylate kinase release; AID 651654; lysis activity, % at 15 µM; 0.2% of 360,000 active; C. neoformans lysis, adenylate kinase release luminescence, 4 h; normalised: neutral wells 0, clomiphene wells 100;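 active = mean lysis activity across replicates of at least 80%, whatever share of replicates individually reach that level; inactive = mean lysis activity below 80%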
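Test system: log-phase Cryptococcus neoformans yeast cells; Quantity: yeast cell density of 5 × 10^6 cells/mL; Buffer or medium: YPD; Doses: single compound concentration per well; Timing: 4 h at 37 °C static, read 1 h later; Measured by: AK luminescence; Read-out basis: lysis from increased AK signal; Control set: Clomiphene as positive control.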
PDI inh – PDI (human) enzyme inhibition. P07237. PDI insulin aggregation turbidity, A650, 90 min. inhibition, % at 10 µM. 0.052% of 350,000 active;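 active = mean inhibition across replicates of 30% or more, whatever share of single replicates reach that level; inconclusive = mean inhibition below 30% while every single replicate reaches 30%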
Target sequence (P07237 whole entry, looked up): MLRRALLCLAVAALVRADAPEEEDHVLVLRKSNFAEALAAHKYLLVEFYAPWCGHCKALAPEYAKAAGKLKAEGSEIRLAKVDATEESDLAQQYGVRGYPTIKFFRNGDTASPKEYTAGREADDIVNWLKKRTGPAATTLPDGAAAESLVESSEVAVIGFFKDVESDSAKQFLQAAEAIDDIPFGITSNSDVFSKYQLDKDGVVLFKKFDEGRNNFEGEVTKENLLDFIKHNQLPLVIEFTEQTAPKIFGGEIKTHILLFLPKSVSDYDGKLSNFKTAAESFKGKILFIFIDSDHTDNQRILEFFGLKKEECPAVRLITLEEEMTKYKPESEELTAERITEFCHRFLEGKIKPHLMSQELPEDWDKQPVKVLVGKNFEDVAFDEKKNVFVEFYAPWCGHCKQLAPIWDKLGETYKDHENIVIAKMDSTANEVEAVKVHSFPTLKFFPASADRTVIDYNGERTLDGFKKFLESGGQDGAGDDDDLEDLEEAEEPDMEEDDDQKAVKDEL
miR-122 sensor – blocks miR-122 activity in Huh7 sensor cells; Huh7 miR-122 Renilla luciferase sensor, 48 h; neutral wells = 0, positive control = 100; activation (reporter increase), % at 12.5 µM; 0.3% of 340,000 active; AID 602342;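 active = mean replicate activation score at least 90 and every replicate individually at or above 90; inconclusive = only one of the two criteria met; inactive = neither criterion met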;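 note: higher luciferase means less miR-122 activity so hits act as miR-122 inhibitors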
PvdQ inh – P. aeruginosa PvdQ acylase inhibition; purified PvdQ acylase, fluorescence plate reader; inhibition, % at 10 µM; 0.063% of 340,000 active; AID 488965; in the data active = inhibition above about 30%, passing the limit was not always enough; inconclusive = no clear call, values can overlap the other calls;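 note: 0% = vehicle neutral wells and 100% = reference inhibitor wells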
ERp5 inh – blocks human ERp5 reductase activity on insulin. ERp5 insulin aggregation, absorbance 650 nm, 90 min. Q15084. 0.05% of 350,000 active. inhibition, % at 9.99 µM;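 active = mean replicate inhibition above about 25%, with every replicate also reaching it, limit read from the data, passing the limit was not always enough; inconclusive = only one of those two criteria met; inactive = neither criterion met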
* hit, by the source's call; ? = inconclusive; . = no result shown; [ ] = dose if it differs, or a comment. In the library only some 0.58% were active in any assay of this set; here they are far more common.

SMILES	PglD inh	Cneo AK release	PDI inh	miR-122 sensor	PvdQ inh	ERp5 inh
CCCCn1c(SCC(=O)Nc2nnc(C)s2)nc2c1c(=O)n(C)c(=O)n2C	8	-2	2	-6	-7	.
Cc1cc(C)nc(NS(=O)(=O)c2ccc(NC(=O)c3ccc(N4C(=O)CCC4=O)cc3)cc2)n1	0	.	6	-4	44*	.
C[C@H]1CN([C@@H](C)CO)C(=O)Cc2cc(NC(=O)c3ccncc3)ccc2O[C@H]1CN(C)C(=O)Nc1cccc2ccccc12	5	-8	.	4[16.7 µM]	.	1
C[C@@H]1CN([C@H](C)CO)C(=O)c2cccc(NC(=O)Nc3ccc(C(F)(F)F)cc3)c2O[C@@H]1CN(C)C(=O)Nc1cccc2ccccc12	1	2	.	2[16.7 µM]	.	1
O=C(CN1CCCCCCC1)Nc1ccc(Cl)cc1Cl	.	.	11	.	7	-3
CO[C@@H]1CN(C)C(=O)c2cc(NS(=O)(=O)c3cn(C)cn3)ccc2OC[C@H](C)N(CC2CC2)C[C@@H]1C	3	0	.	.	.	-2
CNC[C@@H]1OCCCC[C@H](C)Oc2ccc(NC(=O)c3ccccc3)cc2C(=O)N([C@@H](C)CO)C[C@@H]1C	-41	82*	.	12[16.7 µM]	.	-2
COc1cccc(CC(=O)NNC(=O)CN(C)S(=O)(=O)c2ccc(C)cc2)c1	-4	-2	5	-2	-9	27*
CO[C@H]1O[C@H](CO)[C@@H](OC(=O)Nc2ccccc2)[C@H](OC(=O)Nc2ccc3c(c2)OCO3)[C@@H]1OC(=O)Nc1ccc2c(c1)OCO2	2	100*	.	.	.	1
CC(C)NC(=O)Nc1ccc2c(c1)C(=O)N([C@H](C)CO)C[C@@H](C)[C@@H](CN(C)C)O2	11	-2	.	0[16.7 µM]	.	-4
C[C@@H]1CN([C@H](C)CO)C(=O)c2cc(C3=CCCC3)cnc2O[C@H]1CN(C)C(=O)c1cccnc1	-3	-2	.	-15[16.7 µM]	.	-2
O=C(N[C@@H]1CC[C@H](CCn2cc(-c3ccc(F)cc3)nn2)O[C@@H]1CO)c1cnccn1	0	-3	.	.	.	3
O=c1c(OC2OC(CO)C(O)C(O)C2O)c(-c2ccc(O)c(O)c2)oc2cc(O)cc(O)c12 (configuration not stated)	-6	0	54*	-10	3	2
O=S(=O)(Nc1cccc(-n2cnnn2)c1)c1cc(Br)ccc1Br	-3	2	-4	108*	-4	2
CCC(=O)Nc1ccc2c(c1)C(=O)N(C)C[C@@H](OC)[C@H](C)CN[C@@H](C)CO2	-49	102*	.	16[16.7 µM]	.	2
CC(=O)c1cccc(OCC(=O)Nc2ccccc2N2CCOCC2)c1	0	-3	-8	93*	0	9
Cc1cc(C)n(CCCC(=O)O)n1	2	-1	-2	1	10	4
C[C@@H]1CN([C@@H](C)CO)C(=O)c2cc(NS(=O)(=O)c3ccc(F)cc3)ccc2O[C@@H](C)CCCCO[C@H]1CN(C)Cc1ccc2c(c1)OCO2	-12	15	.	-9[16.7 µM]	.	2
CC(=O)c1ccc(NC(=O)c2noc(C(C)C)c2[N+](=O)[O-])cc1	.	.	-1	.	-24	-8
Cc1ccc(C2CC(c3cccs3)=NN2C(=O)c2ccc(Br)o2)cc1 (configuration not stated)	-2	200*	3	1	-11	.
Cc1ccc(S(=O)(=O)N(C)C[C@@H]2OCCCC[C@@H](C)Oc3ccc(NC(=O)NC(C)C)cc3C(=O)N([C@H](C)CO)C[C@@H]2C)cc1	-1	-2	.	14[16.7 µM]	.	-1
O=S(=O)(NCc1ccccc1)c1ccc(Cl)c(S(=O)(=O)NCc2ccccc2)c1	-3	-1	11	106*	-7	.
COc1ccc2sc3ccccc3c(=O)c2c1	1	-4	-7	2	7	.
C[C@H](CO)N1C[C@H](C)[C@H](CN(C)S(=O)(=O)c2ccccc2)Oc2c(cccc2N(C)C)C1=O	1	0	.	6[16.7 µM]	.	-3
Cc1ccccc1S(=O)(=O)N1CC[C@@H]2[C@@H](CO)N(C)c3ccc(-c4ccccc4)cc3[C@@H]21	2	-4	.	102*[16.7 µM]	.	-2
SMILES	PglD inh	Cneo AK release	PDI inh	miR-122 sensor	PvdQ inh	ERp5 inh
Cn1c(=O)cc(OCCCC(=O)NCc2ccccn2)c2ccccc21	1	.	-8	9	-4	5
COc1ccccc1-c1ccc([C@@H]2[C@H](C#N)N(C(=O)C3CC3)[C@H]2CO)cc1	-4	-12	.	.	.	?
COCC(=O)N1C[C@@H](C)[C@H](OC)CN(C)C(=O)c2cc(NC(=O)c3cc(C)on3)ccc2OC[C@H]1C	3	-4	.	.	.	1
COc1ccc(-c2nc3ccccc3s2)cc1	.	.	-56	.	67*	-1
COc1ccc(CN(C)C[C@H]2Oc3ccc(NC(=O)CCC(F)(F)F)cc3C(=O)N([C@@H](C)CO)C[C@H]2C)cc1	0	-4	.	-4[16.7 µM]	.	1
O=C(N[C@@H]1CC[C@H](CC(=O)N2CCc3ccccc3C2)O[C@H]1CO)C1CCC1	-1	-1	.	.	.	2
C[C@H]1CN([C@@H](C)CO)C(=O)c2cc(-c3ccc(F)cc3)cnc2O[C@@H]1CN(C)C(=O)c1ccccn1	-2	-4	.	-6[16.7 µM]	.	3
COC(=O)C[C@H]1C[C@H]2c3cc(NC(=O)Cc4ccncc4)ccc3O[C@H]2[C@H](CO)O1	0	4	.	-4[16.7 µM]	.	61*
COc1cc(NS(=O)(=O)c2ccc(NC(=S)NC(=O)c3ccco3)cc2)nc(OC)n1	2	0	0	243*	-7	7
CO[C@H]1CN(C)C(=O)c2cc(NC(C)=O)ccc2OC[C@H](C)N(Cc2ccncc2)C[C@H]1C	0	2	.	11[16.7 µM]	.	5
CC(C)NC(=O)N[C@H]1CC[C@@H](CCNC(=O)C2CC2)O[C@H]1CO	-3	92*	.	.	.	6
COc1ccc(NC(=O)N(C)C[C@H]2OCCCC[C@@H](C)Oc3ccc(NC(=O)CCC(F)(F)F)cc3C(=O)N([C@@H](C)CO)C[C@H]2C)cc1	-1	-1	.	-1[16.7 µM]	.	6
C[C@H]1CN([C@@H](C)CO)C(=O)c2cccc(NC(=O)Nc3cccc4ccccc34)c2O[C@H]1CN(C)Cc1ccc(Oc2ccccc2)cc1	0	0	.	-7[16.7 µM]	.	-1
CCCCC(O)(CCCC)C(=O)NN(C(=O)OC)c1ccccc1	2	3	-13	144*	9	5
COCCOC(=O)c1c(C)oc2ccc(NS(=O)(=O)c3ccc(C)cc3)cc12	-2	-2	-4	103*	-14	8
C[C@@H]1CCCCO[C@@H](CN(C)C)[C@H](C)CN([C@H](C)CO)C(=O)c2cc(NS(=O)(=O)c3cccs3)ccc2O1	2	-2	.	3[16.7 µM]	.	-6
O=C(C[C@@H]1C[C@@H]2c3cc(NC(=O)NC4CCCCC4)ccc3O[C@@H]2[C@@H](CO)O1)NCc1cccnc1	54*	9	.	4[16.7 µM]	.	-4
Cc1ccc(-c2cc(C(=O)NCc3ccccn3)c3ccccc3n2)cc1	0	2	-2	.	8	.
COc1cccc(C(O)c2ncc(-c3cccc(F)c3)[nH]2)c1 (configuration not stated)	9	-1	1	114*	.	5
OC(c1cccc(Cl)c1)c1nccc2ccccc12 (configuration not stated)	-1	0	-72	-4	35*	-2
COc1ccc(S(=O)(=O)N(C)C[C@H]2OCCCC[C@@H](C)Oc3ccc(NS(=O)(=O)c4c(C)noc4C)cc3C(=O)N([C@@H](C)CO)C[C@H]2C)cc1	-3	1	.	-7[16.7 µM]	.	-6
